# Scp-1 inhibitor: Scp-1 phosphatase inhibitors, primary screen, biochemical, colorimetric, uHTS; Carboxy-terminal domain RNA polymerase II polypeptide A small phosphatase 1 (Homo …; Recombinant Scp1, phosphopeptide, malachite green phosphate absorbance; inhibition, % at 20 µM; hit rate 0.88% among 340,000;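 active = inhibition above about 50% at 20 µM, limit read from the data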;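 also: plate controls were DMSO wells with enzyme for no effect and wells lacking enzyme for full effect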
# Target sequence (Q9GZU7 76-261 limits assumed): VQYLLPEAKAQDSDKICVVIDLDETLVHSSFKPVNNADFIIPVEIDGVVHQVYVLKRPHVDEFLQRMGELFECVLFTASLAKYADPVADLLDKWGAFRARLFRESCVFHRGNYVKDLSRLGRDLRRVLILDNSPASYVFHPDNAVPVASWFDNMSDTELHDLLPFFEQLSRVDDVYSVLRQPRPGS
#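 Times: enzyme reaction 45 min at room temperature, colour 5 min, stabilisation 30 min. Material: SCP-1 catalytic fragment, aa 76-261. Medium: Acidic Tris acetate buffer with magnesium and detergent. Signal: colorimetric free-phosphate detection, absorbance 630 nm. Read-out basis: % inhibition of SCP-1 phosphate liberation. Reagent: Phosphorylated 17-residue peptide substrate.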
# STEP block: STEP phosphatase inhibitors, primary screen, biochemical, fluorescence intensity, uHTS; recombinant STEP, OMFP fluorogenic substrate; inhibition, % at 20 µM; hit rate 0.25% among 360,000;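 active = inhibition at 20 µM, scaled per plate between control wells, above about 37%, limit read from the data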;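 also: 0% = DMSO with enzyme and substrate and 100% = substrate only without enzyme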
#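 material = STEP tyrosine phosphatase | reagent = fluorogenic phosphatase substrate OMFP at 25 µM final | doses = single compound dose of 20 µM, 1% DMSO final | schedule = 20 min reaction, room temperature, in the dark | measured by = fluorescence, 480/540 nm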
# DNMT1 inh: human DNMT1 methyltransferase inhibitors, primary screen, biochemical, molecular beacon, fluorescence, HinP1I cleavage, uHTS. DNA (cytosine-5)-methyltransferase 1 (Homo sapiens), P26358. inhibition (reported as % activation of signal), % at 10 µM. hit rate 0.83% among 360,000; in the data active = inhibition above about 50%
# NadD inh: inhibitors of S. aureus NadD, primary screen, biochemical, colorimetric, uHTS | purified NadD enzyme, colorimetric absorbance read-out | inhibition, % at 20 µM | hit rate 0.78% among 360,000 | AID 602399, 2012; in the data active = inhibition above about 26%
# LMPTP block: LMPTP phosphatase inhibitors, primary screen, biochemical, fluorescence intensity, uHTS; Low molecular weight phosphotyrosine protein phosphatase (Homo sapiens), P24666; recombinant LMPTP-A, OMFP fluorogenic substrate; inhibition, % at 20 µM; hit rate 0.22% among 360,000; AID 651560, 2012;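 active = compounds that cut the enzyme signal by at least half of the control window in the single-dose screen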;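 also: plate controls were DMSO wells with enzyme plus substrate for no effect and substrate without enzyme for full effect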
# Target sequence (P24666 whole entry, looked up): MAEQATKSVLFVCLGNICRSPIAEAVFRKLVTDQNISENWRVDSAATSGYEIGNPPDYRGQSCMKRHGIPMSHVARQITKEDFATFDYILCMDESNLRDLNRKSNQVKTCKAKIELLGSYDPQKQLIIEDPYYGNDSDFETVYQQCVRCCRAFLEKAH
#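 Test system: LMPTP-A phosphatase enzyme; input: 0.625 nM LMPTP-A final; reagent: OMFP substrate, 400 µM final; compound dosing: 20 µM single dose, 3% DMSO; incubation: 50 min dark incubation at room temperature; measured by: endpoint fluorescence intensity from OMFP dephosphorylation; measure: % inhibition relative to no-enzyme and uninhibited control wells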
# SUMO1 PPI mod: modulators of SUMO1 protein-protein interactions, primary screen, biochemical, uHTS | Small ubiquitin-related modifier 1 (Homo sapiens), P63165 | SUMO1 binding to a labelled peptide, TR-FRET, 1 h | inhibition, % at 20 µM | hit rate 0.33% among 360,000 | AID 602429, 2012; in the data active = inhibition above about 37%
# Target sequence (P63165 whole entry, looked up): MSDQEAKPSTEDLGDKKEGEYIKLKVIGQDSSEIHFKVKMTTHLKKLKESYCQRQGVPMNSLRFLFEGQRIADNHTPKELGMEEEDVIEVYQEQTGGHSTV
# NadD conf: inhibitors of S. aureus NadD, confirmation, biochemical, colorimetric, single concentration; shares compounds with NadD inh; inhibition, % at 20 µM; hit rate 13% among 2,000; purified S. aureus NadD, colorimetric enzyme assay; in the data active = inhibition mostly above about 42%, no sharp cut-off; inactive = mostly below about 42%
# Active calls of the source: *; x = no result shown. This is a sample that favours compounds with a hit; in the whole collection about 2.4% have one here.
SMILES,Scp-1 inhibitor,STEP block,DNMT1 inh,NadD inh,LMPTP block,SUMO1 PPI mod,NadD conf
COc1ccccc1C(=O)Nc1ccc(Oc2nnc(-c3ccc(C)cc3)c3ccccc23)cc1,10.6,5.8,-3.2,52.2*,3.8,-1.4,16.9
O=C(Nc1cccc(N=Cc2cc(Br)cc(Br)c2O)c1)c1ccco1,-4.9,3.1,-29.1,41.1*,0.8,15.9,20.9
O=C(Cn1cnc2ccccc2c1=O)NCCC(=O)Nc1ccc(F)cc1,-7.4,0.8,0.7,-2.2,-0.1,-3.2,x
O=C(Nc1cccc(-c2csc(Nc3cccc(C(F)(F)F)c3)n2)c1)c1cc([N+](=O)[O-])cc(C(F)(F)F)c1,-6.2,-1.9,-17.0,37.2*,6.6,4.1,0.6
O=C(Cc1cccc2ccccc12)N/N=C/c1ccc2cccc(O)c2n1,-1.7,3.0,2.7,29.7*,5.3,-6.4,37.3
COc1ccc(-c2cc(C(=O)Nc3ccc(S(=O)(=O)Nc4onc(C)c4C)cc3)c3ccccc3n2)cc1,6.0,-2.4,-12.3,28.8*,-0.3,-8.7,65.7*
Cc1ccc(-c2n[nH]c(=S)n2/N=C/C=C/c2ccccc2[N+](=O)[O-])cc1,-4.8,5.7,-2.1,34.9*,22.0,-16.7,20.1
CC(C)C[C@H]1CNC(=S)N1C[C@H]1CCCN1C[C@H](Cc1ccccc1)N1C[C@H](Cc2ccc(O)cc2)N(CC2CCCCC2)C1=S,x,12.2,-17.1,35.2*,5.3,1.9,-0.3
CC1(Cc2ccc(C(F)(F)F)o2)C(=O)Nc2cc(-c3ccc(F)cc3F)ccc21 (stereo unspecified),x,-0.4,-36.2,-11.4,3.1,3.6,x
CC(C)Nc1nc(NCCN2CCCC2)c2sc(-c3ccccc3)cc2n1,x,7.5,-10.9,34.5*,51.9*,-57.3,-20.8
O=C(/C=C/c1ccco1)Nc1ccc(-c2nc3ccccc3[nH]2)cc1,-2.7,5.2,49.9,33.5*,36.8,1.1,3.3
Oc1ccc(C[C@H]2CNC(=S)N2CC2CCCN2C[C@H](Cc2ccc(O)cc2)N2C[C@H](Cc3ccccc3)N(CC3CCCCCC3)C2=S)cc1 (stereo partly specified),44.5,3.4,-14.0,44.6*,2.2,3.0,31.3
O=c1[nH]c(CN2CCc3ccccc32)nc2scc(-c3cccs3)c12,-4.7,-0.6,-9.2,42.3*,1.8,0.9,13.5
O=C(Cc1csc(Nc2nc(=S)[nH]c3ccccc23)n1)N1CCN(c2cccc(Cl)c2)CC1,1.9,5.2,13.6,54.7*,0.0,8.6,8.1
Cc1ccc(Nc2nc(-c3sc(NC(=O)c4ccco4)nc3C)cs2)cc1,1.9,-0.8,-43.2,33.0*,1.2,5.3,40.9
Oc1ccc(C[C@H]2CNC(=S)N2CC2CCCN2C[C@H](Cc2ccc(O)cc2)N2C[C@H](Cc3ccc(O)cc3)N(CC3CCCCCC3)C2=S)cc1 (stereo partly specified),30.0,-2.0,-31.4,55.4*,6.8,8.9,40.8
Cc1sc2ncn(CC(=O)N3CCCCC3)c(=O)c2c1S(=O)(=O)N1CCC(C)CC1,-9.8,-3.4,-0.8,5.2,0.4,-5.3,x
Cn1ncc(Cl)c1C(=O)NC(=S)Nc1sc2c(c1C#N)CCCCC2,-2.3,2.8,0.2,28.6*,5.4,12.1,2.8
Cc1ccc(C)n1NC(=O)c1ccc(Cl)cc1,-6.1,-2.7,-2.8,8.7,1.0,0.4,x
CCn1c(SCC(=O)N/N=C(/C)c2ccncc2)nc2ccccc21,-3.6,0.5,2.7,4.2,-0.7,-2.7,x
CCOc1ccccc1-c1cc(C(=O)N/N=C/c2ccc3c(c2)OCO3)c2ccccc2n1,-5.9,-2.1,-10.1,35.2*,2.6,2.5,11.8
CCOC(=O)CC1Sc2ccccc2NC1=S (stereo unspecified),-11.2,0.8,2.5,3.7,-1.0,1.1,x
CCOC(=O)Cc1csc(SCn2nnc3ccccc3c2=O)n1,4.1,8.6,-0.6,-3.3,-2.0,-6.5,x
CC(C(=O)Nc1cccc(S(=O)(=O)N2CCOCC2)c1)N1CCN(c2ccc(F)cc2)CC1 (stereo unspecified),-3.4,0.3,1.2,-2.1,0.4,-3.5,x
COc1ccccc1C(=O)Nc1ccc2c(c1)nc1n2CCN(C2CCCCC2)C1,-3.1,1.7,60.2*,34.7*,20.6,2.7,2.4
SMILES,Scp-1 inhibitor,STEP block,DNMT1 inh,NadD inh,LMPTP block,SUMO1 PPI mod,NadD conf
O=C(COc1ccc(Cl)cc1Cl)N/N=C/c1cccnc1,6.6,0.1,2.3,-2.3,0.3,-10.6,x
Nc1ccc2nc(-c3cccc(-c4nc5ccc(N)cc5[nH]4)c3)[nH]c2c1,-9.8,18.2,-8.5,39.1*,45.8,9.7,23.8
COCCCN1C(=O)c2ccc(C(=O)NCCc3ccccc3)cc2C1=O,-5.9,0.0,1.1,-4.5,-1.9,-32.3,x
S=C1Cc2ccccc2N1,-7.4,21.1,83.3*,30.7*,48.2,76.6*,38.9
N#Cc1ccc(-c2c(-c3ccccc3)ncc3cc(F)ccc23)cc1,5.0,1.2,6.2,0.1,1.4,-1.5,x
O=S(=O)(c1ccccc1)N(CC1CO1)c1cccc2ccccc12 (stereo unspecified),-10.3,-1.1,-4.5,-1.2,1.1,2.9,x
CSCCC(NS(=O)(=O)c1ccccc1F)C(=O)Nc1ccncc1 (stereo unspecified),-10.0,-3.7,2.3,-3.5,-1.2,0.5,x
COC(=O)CCC(=O)Nc1cccc([N+](=O)[O-])c1,-2.2,-1.9,1.2,7.2,-0.4,-11.0,x
Cc1ccc(O)c(-c2cc(C(=O)Nc3cccnc3)[nH]n2)c1,-7.2,-5.6,-1.1,-2.4,0.9,4.3,x
CC(C)Oc1ccc(/C=N/NC(N)=S)cc1,2.6,-1.0,-1.0,2.6,0.4,-8.6,x
O=C(CSc1ccc(-c2ccco2)nn1)Nc1ccc(F)cc1F,-6.0,1.9,-2.1,3.1,1.7,-7.6,x
Cc1ccc(C(=O)N2CCN(c3nc4ccccc4n3C)CC2)cc1,-6.5,-1.8,0.1,-0.3,-1.6,2.0,x
COc1ccc(C(=O)c2[nH]c(N)c(C(=O)NCCc3c[nH]c4ccccc34)c2-c2ccc(Br)cc2)cc1,x,x,x,44.0*,2.1,1.7,28.8
CC(C)(C)OC(=O)NCc1ccc(NC(=O)c2nc[nH]c2C(=O)NCCN(CCNC(=O)c2[nH]cnc2C(=O)Nc2ccc(CNC(=O)OC(C)(C)C)cc2)CCNC(=O)c2[nH]cnc2C(=O)Nc2ccc(CNC(=O)OC(C)(C)C)cc2)cc1,10.6,-7.2,-2.9,42.7*,0.4,0.1,12.4
CCN1/C(=C/C=C/C=C/C=C/c2sc3ccccc3[n+]2CC)Sc2ccccc21,20.8,1.0,80.7*,39.7*,14.3,-37.2,79.0*
CCOc1ccc(CN(C)c2ccc(S(=O)(=O)N3CCN(C)CC3)cc2[N+](=O)[O-])cc1OC,-6.1,-1.6,-3.8,-2.8,0.4,-28.1,x

# Source: PubChem BioAssay
